Experimental data of several laboratories.
Protocols differ between the studies behind these lines.
EGFR L858R: Epidermal growth factor receptor (EGFR, Homo sapiens, UniProt P00533, L858R)
EGFR G719S: Epidermal growth factor receptor (EGFR, Homo sapiens, UniProt P00533, G719S)
EGFR del752-759: Epidermal growth factor receptor (EGFR, Homo sapiens, UniProt P00533, del752-759)
EGFR L861Q: Epidermal growth factor receptor (EGFR, Homo sapiens, UniProt P00533, L861Q)
EGFR A750P/del747-749: Epidermal growth factor receptor (EGFR, Homo sapiens, UniProt P00533, A750P/del747-749)
EGFR del746-750: Epidermal growth factor receptor (EGFR, Homo sapiens, UniProt P00533, del746-750)
EGFR L858R/T790M: Epidermal growth factor receptor (EGFR, Homo sapiens, UniProt P00533, L858R/T790M)
EGFR del747-752/P753S: Epidermal growth factor receptor (EGFR, Homo sapiens, UniProt P00533, del747-752/P753S)

SMILES | target | read-out | method | tested at | remaining binding [%]
Nc1cnc(N2CCc3cc(S(=O)(=O)Nc4c(F)cc(Cl)cc4F)cc(N4CCCC4=O)c32)nc1 | EGFR L858R | cell-free assay | competition with immobilised ligand | 1 µM | 85
CN(c1nccc(-c2cnn3ncccc23)n1)C1CC1 | EGFR G719S | binding |  | 1 µM | 100
Cn1nc(C(F)(F)F)cc1-c1cnc(N2CCc3cc(S(=O)(=O)Nc4c(F)cc(Cl)cc4F)cc(N4CCCC4=O)c32)nc1 | EGFR del752-759 | cell-free assay | competition with immobilised ligand | 1 µM | 100
COc1ccnn2ncc(-c3ccnc(N(C)C)n3)c12 | EGFR L861Q | binding |  | 1 µM | 97
CCS(=O)(=O)c1cc2cc(C[C@@](O)(CC(C)(C)c3ccc(F)cc3C(N)=O)C(F)(F)F)[nH]c2cn1 | Epidermal growth factor receptor (EGFR, Homo sapiens, UniProt P00533, del747-750/T751S) | cell-free assay | competition with immobilised ligand | 1 µM | 93
Nc1ncc2c(n1)-c1c([nH]c3ccc(C#CC4CC4)cc13)CCCC2 | EGFR A750P/del747-749 | binding | competition with immobilised ligand | 1 µM | 84
CN(CCCC(F)(F)F)c1nccc(-c2cnn3ncccc23)n1 | EGFR del752-759 | binding |  | 1 µM | 85
Cc1cnc(Nc2ccc(C(=O)N3CCC(N4CCCC4)CC3)cc2)nc1-c1cc2ccccc2s1 | EGFR del746-750 | binding | competition with immobilised ligand | 1 µM | 100
NS(=O)(=O)c1cc(NC(=O)C2(c3ccccc3Cl)CC2)ccc1Oc1cccc(Cl)c1 | EGFR G719S | cell-free assay | competition with immobilised ligand | 1 µM | 98
N[C@H]1CCN(c2nccc(-c3cnn4ncccc34)n2)C1 | EGFR G719S | binding |  | 1 µM | 93
COc1cnc(Nc2cccc(S(N)(=O)=O)c2)nc1N1CCN(c2ccccc2)C(=O)C1 | EGFR L858R/T790M | binding | competition with immobilised ligand | 1 µM | 72
c1cncc(-c2cccc(Nc3nccc(NC4CCCCC4)n3)c2)c1 | EGFR G719S | binding | competition with immobilised ligand | 10 µM | 68
CN(C(=O)c1ccccc1)c1cc(N(C)c2ccc3c(c2)CCc2ccc(C(=O)NCCN4CCOCC4)cc2C3=O)ccc1F | EGFR L861Q | cell-free assay | competition with immobilised ligand | 1 µM | 100
CN(C)c1nccc(-c2cnn3ncccc23)n1 | EGFR L858R/T790M | binding |  | 1 µM | 100
CCN1CCN(Cc2ccc(C(=O)Nc3ccc(C)c(Oc4ccc5c(c4)CC(=O)N5)c3)cc2C(F)(F)F)CC1 | Epidermal growth factor receptor (EGFR, Homo sapiens, UniProt P00533) | binding | competition with immobilised ligand | 1 µM | 100
O=C(NCCCN1CCOCC1)c1ccc(Nc2nccc(-c3cc4ccccc4s3)n2)cc1 | EGFR del747-752/P753S | binding | competition with immobilised ligand | 1 µM | 92
CCC(=O)N[C@H]1CC[C@@H](C(=O)N(C)c2ccc(-c3nc4ccccc4o3)cc2)C1 | EGFR del747-752/P753S | cell-free assay | competition with immobilised ligand | 1 µM | 79
O=C(Nc1c[nH]nc1C(=O)NC1CCNCC1)c1cc(F)cc(F)c1 | EGFR L858R/T790M | binding | competition with immobilised ligand | 1 µM | 100
O=C(c1ccc(Nc2ncc(Cl)c(-c3cc4ccccc4s3)n2)cc1)N1CCC(N2CCCC2)CC1 | Epidermal growth factor receptor (EGFR, Homo sapiens, UniProt P00533, G719C) | binding | competition with immobilised ligand | 1 µM | 88
c1ccc(N2CCN(Cc3nc4ccccc4[nH]3)CC2)nc1 | EGFR A750P/del747-749 | cell-free assay | competition with immobilised ligand | 1 µM | 100
C[C@H]1CCN(c2nccc(-c3cnn4ncccc34)n2)C1 | Epidermal growth factor receptor (EGFR, Homo sapiens, UniProt P00533, T790M) | binding |  | 1 µM | 76
CN1CCN(c2ccc(Nc3nccc(-c4cccc([N+](=O)[O-])c4)n3)cc2C(F)(F)F)CC1 | EGFR del746-750 | binding |  | 10 µM | 34
O=C(c1ccc(Nc2nccc(-c3cc4ccccc4s3)n2)cc1)N1CCC(N2CCCC2)CC1 | EGFR L858R | binding | competition with immobilised ligand | 1 µM | 100
